Data set [1] concerns Toxoplasma gondii. Briefly: Antiparasitic activity against Toxoplasma gondii expressing beta-galactosidase infected in HFF assessed as parasite growth inhibition after 72 hrs. It counts as functional, organism-based. The procedure, abridged:
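β-gal-expressing parasites preincubated 30 min with compound dilutions in DMEM/10% FBS/gentamicin containing 0.2% DMSO, then inoculated at 500/well onto confluent HFF monolayers and cultured continuously; 72 h at 37 °C, 5% CO2. Lysed cells read with chlorophenol red-β-d-galactopyranoside at A570, normalized to untreated control; EC50 from variable-slope log(inhibitor)-response fit, three experiments (n = 4 replicates).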

The test system of data set [2] is Toxoplasma gondii. Briefly: Antiparasitic activity against Toxoplasma gondii expressing beta-galactosidase infected in HFF assessed as parasite growth inhibition treated for 2 hrs followed by washout measured after 48 hrs after 72 hrs relative to continuous culture in presence of drug for 48 hrs. It counts as functional. The essentials: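 β-gal-expressing T. gondii preincubated 30 min with compound dilutions in complete DMEM (10% FBS, gentamicin, 0.2% DMSO), 500 parasites/well onto confluent HFF; compound washed out after 2 h versus continuous exposure; 72 h at 37 °C, 5% CO2. Lysis, chlorophenol red-β-D-galactopyranoside, A570 normalized to untreated; variable-slope log(inhibitor)-response fit; three experiments, n = 4.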

Another data set has as its system HFF. The data set can be described thus: Cytotoxicity against HFF after 72 hrs. Format: cell-based. To be noted: human. The essentials:
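Confluent HFF monolayers given serial dilutions in complete DMEM with 0.2% DMSO for 72 h; viable cells by MTS colorimetric assay, normalized to untreated cells.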

The target in data set [3] is Actin (Toxoplasma gondii) (UniProt P53476). Briefly: Induction of Toxoplasma gondii N-terminally his-tagged recombinant actin polymerization after 1 hr. The procedure, abridged: (§1)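 His-tagged TgACTI from baculovirus, Ni-NTA purified, cleared at 100000g; 5 μM actin in F-buffer (50 mM KCl, 2 mM MgCl2, 1 mM ATP) with compound plus Alexa 488 phalloidin 1.2 U/μL, 1 h; filaments imaged by fluorescence microscopy (63× oil); lengths averaged over three filaments per point.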

The target is the same in data set [4]. The data set can be described thus: Induction of Toxoplasma gondii N-terminally his-tagged recombinant actin polymerization at 0.25 uM after 1 hr using phalloidin staining by fluorescence microscopic analysis. The procedure, abridged: as §1
For data set [5] the target is unchanged. The data set can be described thus: Induction of Toxoplasma gondii N-terminally his-tagged recombinant actin polymerization at 2 uM after 1 hr using phalloidin staining by fluorescence microscopic analysis. The procedure, abridged:
as §1

Calls of active or inactive are those of the source. No cut-off for these calls is given here.

Actin (Toxoplasma gondii), sequence (P53476 whole entry): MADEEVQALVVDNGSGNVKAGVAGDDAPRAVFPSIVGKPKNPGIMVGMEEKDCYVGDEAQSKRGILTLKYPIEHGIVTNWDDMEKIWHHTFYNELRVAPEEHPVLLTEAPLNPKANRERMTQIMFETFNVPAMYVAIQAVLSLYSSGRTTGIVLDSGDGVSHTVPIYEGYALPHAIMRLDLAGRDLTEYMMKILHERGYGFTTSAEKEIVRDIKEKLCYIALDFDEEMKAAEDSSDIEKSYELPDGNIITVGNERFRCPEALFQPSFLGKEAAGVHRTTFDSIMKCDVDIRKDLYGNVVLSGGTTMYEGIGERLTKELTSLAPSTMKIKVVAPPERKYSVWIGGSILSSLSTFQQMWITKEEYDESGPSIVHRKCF

As a reminder, the EC50 is the midpoint of the concentration-response curve. Regarding `CO[C@@H]1C(=O)O[C@H](C)[C@H](C)/C=C(\C)C[C@H](C)C(=O)N[C@@H](C)C(=O)N(C)[C@H](Cc2c[nH]c3ccccc23)C(=O)N[C@H]1c1ccc(C#N)cc1`, the EC50 with Toxoplasma gondii [1] amounted to 380 nM.

With `CO[C@@H]1C(=O)O[C@H](C)[C@H](C)/C=C(\C)C[C@H](C)C(=O)N[C@@H](C)C(=O)N(C)[C@H](Cc2c[nH]c3ccccc23)C(=O)N[C@H]1c1ccc(CO)cc1`, in the data set with Toxoplasma gondii [1], the EC50 was found to be 740 nM.

`COc1ccc([C@@H]2NC(=O)[C@@H](Cc3c[nH]c4ccccc34)N(C)C(=O)[C@H](C)NC(=O)[C@@H](C)C/C(C)=C/[C@@H](C)[C@@H](C)OC(=O)[C@H]2OC)cc1`: in the data set on Toxoplasma gondii [1], the EC50 was 690 nM.

Turning to `CO[C@@H]1C(=O)O[C@H](C)[C@H](C)/C=C(\C)C[C@H](C)C(=O)N[C@@H](C)C(=O)N(C)[C@H](Cc2c[nH]c3ccccc23)C(=O)N[C@H]1c1ccc(C)cc1`, in the data set with Toxoplasma gondii [1], the EC50 is 530 nM.

On to `C/C1=C\[C@H](C)C[C@H](C)OC(=O)C[C@H](c2ccc(O)cc2)NC(=O)[C@@H](Cc2c(Br)[nH]c3ccccc23)N(C)C(=O)[C@H](C)NC(=O)[C@@H](C)C1` [JASPAMIDE], for which the EC50 in the data set on Toxoplasma gondii [1] worked out at 340 nM. In the data set on Toxoplasma gondii [2], the “fold change (FC)” value worked out at 1.5. In the data set with HFF, the Activity entry was “Toxic”. For the same molecule, the result in data set [3] was Active.

In the case of `C/C1=C\[C@@H](C)[C@@H](C)OC(=O)C[C@H](c2ccc(O)cc2)NC(=O)[C@@H](Cc2c[nH]c3ccccc23)N(C)C(=O)[C@H](C)NC(=O)[C@@H](C)C1`, in the data set on Toxoplasma gondii [1], the EC50 was found to be 480 nM. For the same molecule, the Activity entry with HFF is on record as “Toxic”.

In the case of `CO[C@@H]1C(=O)O[C@H](C)[C@H](C)/C=C(\C)C[C@H](C)C(=O)N[C@@H](C)C(=O)N(C)[C@H](Cc2c[nH]c3ccccc23)C(=O)N[C@H]1c1ccc(O)cc1`, the EC50 in the data set on Toxoplasma gondii [1] is 560 nM. For the same molecule, the result in data set [4] and in data set [5] was Active. The values for the Activity result (with HFF; in data set [3]) were “Toxic” and “Dose-dependent effect”, respectively.

As for `CO[C@@H]1C(=O)O[C@H](C)[C@H](C)/C=C(\C)C[C@H](C)C(=O)N[C@@H](C)C(=O)N(C)[C@H](Cc2c[nH]c3ccccc23)C(=O)N[C@H]1c1ccc([N+](=O)[O-])cc1`, the EC50 in the data set on Toxoplasma gondii [1] was found to be 610 nM.

As for `CO[C@@H]1C(=O)O[C@H](C)[C@H](C)/C=C(\C)C[C@H](C)C(=O)N[C@@H](C)C(=O)N(C)[C@H](Cc2c[nH]c3ccccc23)C(=O)N[C@H]1c1ccc(N)cc1`, the EC50 with Toxoplasma gondii [1] was determined as 660 nM.

On to `CO[C@@H]1C(=O)O[C@H](C)[C@H](C)/C=C(\C)C[C@H](C)C(=O)N[C@@H](C)C(=O)N(C)[C@H](Cc2c[nH]c3ccccc23)C(=O)N[C@H]1c1ccc(F)cc1`, for which the 50% effective concentration (EC50) in the data set with Toxoplasma gondii [1] was determined as 320 nM.

Turning to `CO[C@@H]1C(=O)O[C@H](C)[C@H](C)/C=C(\C)C[C@H](C)C(=O)N[C@@H](C)C(=O)N(C)[C@H](Cc2c[nH]c3ccccc23)C(=O)N[C@H]1c1ccc(C(N)=O)cc1`, the EC50 in the data set on Toxoplasma gondii [1] is at least 45000 nM.

Consider `CO[C@@H]1C(=O)O[C@H](C)[C@H](C)/C=C(\C)C[C@H](C)C(=O)N[C@@H](C)C(=O)N(C)[C@H](Cc2c[nH]c3ccccc23)C(=O)N[C@H]1c1ccc(-c2ccccc2)cc1`, for which, in the data set with Toxoplasma gondii [1], the EC50 stood at 1340 nM.

In the case of `CO[C@@H]1C(=O)O[C@H](C)[C@H](C)/C=C(\C)C[C@H](C)C(=O)N[C@@H](C)C(=O)N(C)[C@H](Cc2c(Cl)[nH]c3ccccc23)C(=O)N[C@H]1c1ccc(O)cc1`, in the data set on Toxoplasma gondii [1], the concentration for a half-maximal effect (EC50) was 220 nM. The Activity entry with HFF is listed as “Toxic”.

Take `CO[C@@H]1C(=O)O[C@H](C)[C@H](C)/C=C(\C)C[C@H](C)C(=O)N[C@@H](C)C(=O)N(C)[C@H](Cc2c[nH]c3ccccc23)C(=O)N[C@H]1c1ccc(CCO)cc1`: the EC50 in the data set with Toxoplasma gondii [1] was 600 nM.

Consider `CO[C@@H]1C(=O)O[C@H](C)[C@H](C)/C=C(\C)C[C@H](C)C(=O)N[C@@H](C)C(=O)N(C)[C@H](Cc2c[nH]c3ccccc23)C(=O)N[C@H]1c1ccccc1`, for which the EC50 in the data set with Toxoplasma gondii [1] turned out to be 510 nM. The “fold change (FC)” value in the data set with Toxoplasma gondii [2] worked out at 1.5. Besides, the result in data set [4] and in data set [5] was Active. Besides, the Activity entry in data set [3] is “Dose-dependent effect”.

The record behind these values is ChEMBL document CHEMBL2424601, “Synthetic chondramide A analogues stabilize filamentous actin and block invasion by Toxoplasma gondii” (J Nat Prod, 2013).
